Measured values from ChEMBL document CHEMBL3351657, “γ-Hydroxyethyl piperidine iminosugar and N-alkylated derivatives: a study of their activity as glycosidase inhibitors and as immunosuppressive agents” (Bioorg Med Chem, 2014).

Assays:
[1] = Inhibition of alpha-galactosidase (unknown origin) using p-nitrophenyl-alpha-D-galactopyranoside substrate incubated for 10 mins by UV spectrophotometry
How it was run: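 α-Galactosidase (0.1 unit/ml) preincubated with compound 1 h at 37 °C. Substrate added in 200 mM sodium acetate buffer, reaction run 10 min at 37 °C, and stopped with 200 mM borate buffer pH 9.8.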

PBMC = experiment: Immunosuppressive activity in human PBMC assessed as inhibition of cell proliferation using (methyl-3H)thymidine by mixed lymphocyte reaction assay; format: functional, cell-based
How it was run: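 PBMCs at 1.2 × 10⁶ cells/ml in RPMI-1640 with 10% heat-inactivated FCS and antibiotics. 100 µl of each cell suspension mixed with 20 µl diluted compound and cultured 6 days at 37 °C, 5% CO₂. 1 µCi (methyl-³H)thymidine per well added for the last 18 h. Cells harvested on glass filters and cpm counted by liquid scintillation.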

[2] = Inhibition of alpha-glucosidase (unknown origin) using p-nitrophenyl-alpha-D-glucopyranoside substrate incubated for 10 mins by UV spectrophotometry
How it was run: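 α-Glucosidase (0.1 unit/ml) preincubated with compound 1 h at 37 °C. Reaction started with 10 mM p-nitrophenyl substrate in 100 mM phosphate buffer pH 6.8, run 10 min at 37 °C, and stopped with 0.1 M Na₂CO₃.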

Jurkat = experiment: Cytotoxicity against human Jurkat cells assessed as cell viability after 3 hrs by WST1 assay; format: functional, cell-based; conditions: 48 h, in the assay text read “after 48 hrs” for “after 3 hrs”
How it was run: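 Jurkat cells in exponential growth seeded at 50 × 10³ per 200 µl complete medium, with compound dilution added (20 µl) and incubated 48 h at 37 °C, 5% CO₂. Untreated cells set maximum viability and 1% Triton X-100 (last 15 min) set minimum. After a further 3 h at 37 °C, optical density read at 450 nm.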

[3] = target: alpha-mannosidase (Canavalia ensiformis); experiment: Inhibition of jack bean alpha-mannosidase using p-nitrophenyl-alpha-D-mannopyranoside substrate incubated for 10 mins by UV spectrophotometry
B cell = experiment: Immunosuppressive activity in CPG oligonucleotide-induced human B cells assessed as inhibition of IgG production by immune assay; format: functional, cell-based
How it was run: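 Human B cells stimulated with CpG oligonucleotide and cultured with compound for 7 days at 37 °C, 5% CO₂. IgG concentration in supernatants then measured by immunoassay.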

IC50 [1] | IC50 ([2]; read-out: IC50) [µM] | IC50 [3] [µM] | IC50 (B cell) [µM] | IC50 ([1]; read-out: IC50) [µM] | IC50 [2] | Compound | IC50 (PBMC) [µM] | IC50 (Jurkat) [µM]
Not Active | 418 | 1830 | > 50 | – | – | OCCC1(O)[C@H](O)CNC[C@@H]1O (stereo partly specified) | > 10 | > 10
– | – | 183 | > 50 | 315 | Not Active | CCCCCCN1C[C@@H](O)C(O)(CCO)[C@@H](O)C1 (stereo partly specified) | > 10 | > 10
Not Active | – | – | 15 | – | Not Active | CCCCCCCCCCN1C[C@@H](O)C(O)(CCO)[C@@H](O)C1 (stereo partly specified) | > 10 | > 10
Not Active | – | – | > 50 | – | Not Active | CCCCCCCCN1C[C@@H](O)C(O)(CCO)[C@@H](O)C1 (stereo partly specified) | > 10 | > 10
– | 360 | 252 | > 50 | 167 | – | CCCCN1C[C@@H](O)C(O)(CCO)[C@@H](O)C1 (stereo partly specified) | > 10 | > 10
– | 171 | – | – | 1850 | – | OCCN1C[C@H](O)[C@@H](O)[C@H](O)[C@H]1CO [MIGLITOL] | – | –
Not Active | 252 | 873 | > 50 | – | – | OCCN1C[C@@H](O)C(O)(CCO)[C@@H](O)C1 (stereo partly specified) | > 10 | > 10
